In brackets after ≈: the same amount, converted by molar mass.
Key:
[1] = Antiproliferative activity against PTEN negative human PC3 cells measured after 96 hrs by CCK-8 assay; assay type: functional, cell-based; conditions: PC-3, 96 h
Outline: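 PC-3 prostate cells (ATCC) exposed to a range of compound concentrations for 96 hours; growth inhibition read with Cell Counting Kit-8.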

[2] = Solubility of compound in FaSSIF at pH 6.5 by HPLC-UV analysis; assay type: physicochemical
Outline: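 A 4-mM or 1-mM DMSO stock was freeze-dried and the residue taken up in FaSSIF (pH 6.5: sodium taurocholate, lecithin, KH2PO4, KCl, NaOH). Sonicated 10 min, shaken 2 h, centrifuged 10 min at 3000 rpm and filtered. Filtrate measured by HPLC-UV against each compound's calibration curve.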

[3] = AUC in Balb/c nude mouse at 50 mg/kg, po measured after 24 hrs by LC-MS/MS analysis; assay type: ADME, organism-based; set-up: dose 50 mg/kg, time < 24 hr, route oral; conditions: in vivo
Outline: (§1)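 Female BALB/c-nu mice, n=2 per group, single oral dose of 50 mg/kg given as a solution in 10% DMSO, 10% Cremophor EL, 15% PEG400, 15% HPCD. Heparinized blood drawn at 0.25, 2, 4, 7 and 24 h; plasma stored at –80 °C. Plasma levels by LC–MS/MS; parameters by non-compartmental analysis.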

[4] = Cmax in Balb/c nude mouse at 50 mg/kg, po measured after 24 hrs by LC-MS/MS analysis; assay type: ADME, organism-based; set-up: dose 50 mg/kg, route oral; conditions: in vivo; outline: as §1
[5] = target: PI3-kinase p110-alpha/p85-alpha (Homo sapiens, UniProt P42336); experiment: Inhibition of human PI3K p110alpha/p85alpha expressed in baculovirus preincubated for 20 mins followed by addition of phosphorylate phosphatidylinositol-4,5-bisphosphate as substrate and ATP measured after 15 mins by AlphaScreen competition assay
PI3-kinase p110-alpha/p85-alpha, sequence (P27986 whole entry): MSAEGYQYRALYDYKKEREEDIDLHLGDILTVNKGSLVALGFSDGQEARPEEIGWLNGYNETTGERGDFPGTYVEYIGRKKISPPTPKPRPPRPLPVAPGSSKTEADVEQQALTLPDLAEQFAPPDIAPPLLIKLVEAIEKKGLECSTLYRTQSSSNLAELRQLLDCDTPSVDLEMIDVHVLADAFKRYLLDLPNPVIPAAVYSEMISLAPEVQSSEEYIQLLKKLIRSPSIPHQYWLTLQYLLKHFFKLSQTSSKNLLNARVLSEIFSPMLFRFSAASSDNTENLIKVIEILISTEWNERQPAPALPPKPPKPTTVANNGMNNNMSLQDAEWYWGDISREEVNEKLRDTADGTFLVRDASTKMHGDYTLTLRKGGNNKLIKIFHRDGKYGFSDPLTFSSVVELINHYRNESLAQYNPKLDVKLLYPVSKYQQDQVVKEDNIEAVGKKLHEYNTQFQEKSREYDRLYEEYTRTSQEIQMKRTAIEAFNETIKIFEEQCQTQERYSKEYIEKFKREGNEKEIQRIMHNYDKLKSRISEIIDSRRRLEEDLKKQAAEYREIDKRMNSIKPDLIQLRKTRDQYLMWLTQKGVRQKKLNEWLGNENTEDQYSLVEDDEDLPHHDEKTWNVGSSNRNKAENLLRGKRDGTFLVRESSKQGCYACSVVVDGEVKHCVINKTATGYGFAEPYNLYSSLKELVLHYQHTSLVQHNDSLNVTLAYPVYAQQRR
PI3-kinase p110-alpha/p85-alpha, sequence (P42336 whole entry): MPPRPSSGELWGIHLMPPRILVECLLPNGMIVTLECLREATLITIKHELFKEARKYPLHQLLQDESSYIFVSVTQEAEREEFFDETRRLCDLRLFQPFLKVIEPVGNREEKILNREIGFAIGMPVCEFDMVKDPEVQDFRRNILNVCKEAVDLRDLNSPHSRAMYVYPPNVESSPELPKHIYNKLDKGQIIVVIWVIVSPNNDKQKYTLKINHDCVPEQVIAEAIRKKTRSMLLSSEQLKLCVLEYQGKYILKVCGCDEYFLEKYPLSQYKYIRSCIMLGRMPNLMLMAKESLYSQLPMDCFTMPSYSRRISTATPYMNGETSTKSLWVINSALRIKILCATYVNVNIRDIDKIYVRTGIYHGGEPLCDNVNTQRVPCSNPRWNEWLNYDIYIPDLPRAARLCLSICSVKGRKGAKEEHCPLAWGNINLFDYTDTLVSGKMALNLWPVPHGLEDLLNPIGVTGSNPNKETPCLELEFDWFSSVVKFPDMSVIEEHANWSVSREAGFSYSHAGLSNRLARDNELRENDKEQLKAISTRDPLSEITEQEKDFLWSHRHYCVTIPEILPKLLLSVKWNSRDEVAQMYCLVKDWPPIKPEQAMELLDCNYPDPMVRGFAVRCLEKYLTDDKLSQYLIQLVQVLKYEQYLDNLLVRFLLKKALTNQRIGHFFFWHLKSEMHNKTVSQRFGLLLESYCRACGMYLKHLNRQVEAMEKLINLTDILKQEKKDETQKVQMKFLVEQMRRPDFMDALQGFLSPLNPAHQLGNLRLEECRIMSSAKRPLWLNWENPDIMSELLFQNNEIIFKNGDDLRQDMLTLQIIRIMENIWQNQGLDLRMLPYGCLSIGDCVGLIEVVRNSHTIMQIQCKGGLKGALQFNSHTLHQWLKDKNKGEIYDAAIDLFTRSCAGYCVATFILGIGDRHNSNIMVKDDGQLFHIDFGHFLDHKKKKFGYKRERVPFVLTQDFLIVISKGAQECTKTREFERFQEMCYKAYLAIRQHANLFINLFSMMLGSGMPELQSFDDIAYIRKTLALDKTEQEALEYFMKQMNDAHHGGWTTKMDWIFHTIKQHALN
Outline: (§2)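 Purified baculovirus-expressed human p110/p85α preincubated with compound 20 min at room temperature. Then 4 µM PI(4,5)P2 and 10 µM ATP (5 mM Hepes pH 7.5, 2.5 mM MgCl2) added for 15 min at 37 °C. PIP3 product detected by AlphaScreen competition using GST-GRP1, biotin-PIP3 and anti-GST acceptor/streptavidin donor beads, 1 h at room temperature.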

PI3K p110 beta/p85 alpha = PI3K p110 beta/p85 alpha (Homo sapiens, UniProt P42338); experiment: Inhibition of human PI3K p110beta/p85alpha expressed in baculovirus preincubated for 20 mins followed by addition of phosphorylate phosphatidylinositol-4,5-bisphosphate as substrate and ATP measured after 15 mins by AlphaScreen competition assay; outline: as §2
PI3K p110 beta/p85 alpha, sequence (P27986 whole entry): as the sequence (P27986 whole entry) above
PI3K p110 beta/p85 alpha, sequence (P42338 whole entry): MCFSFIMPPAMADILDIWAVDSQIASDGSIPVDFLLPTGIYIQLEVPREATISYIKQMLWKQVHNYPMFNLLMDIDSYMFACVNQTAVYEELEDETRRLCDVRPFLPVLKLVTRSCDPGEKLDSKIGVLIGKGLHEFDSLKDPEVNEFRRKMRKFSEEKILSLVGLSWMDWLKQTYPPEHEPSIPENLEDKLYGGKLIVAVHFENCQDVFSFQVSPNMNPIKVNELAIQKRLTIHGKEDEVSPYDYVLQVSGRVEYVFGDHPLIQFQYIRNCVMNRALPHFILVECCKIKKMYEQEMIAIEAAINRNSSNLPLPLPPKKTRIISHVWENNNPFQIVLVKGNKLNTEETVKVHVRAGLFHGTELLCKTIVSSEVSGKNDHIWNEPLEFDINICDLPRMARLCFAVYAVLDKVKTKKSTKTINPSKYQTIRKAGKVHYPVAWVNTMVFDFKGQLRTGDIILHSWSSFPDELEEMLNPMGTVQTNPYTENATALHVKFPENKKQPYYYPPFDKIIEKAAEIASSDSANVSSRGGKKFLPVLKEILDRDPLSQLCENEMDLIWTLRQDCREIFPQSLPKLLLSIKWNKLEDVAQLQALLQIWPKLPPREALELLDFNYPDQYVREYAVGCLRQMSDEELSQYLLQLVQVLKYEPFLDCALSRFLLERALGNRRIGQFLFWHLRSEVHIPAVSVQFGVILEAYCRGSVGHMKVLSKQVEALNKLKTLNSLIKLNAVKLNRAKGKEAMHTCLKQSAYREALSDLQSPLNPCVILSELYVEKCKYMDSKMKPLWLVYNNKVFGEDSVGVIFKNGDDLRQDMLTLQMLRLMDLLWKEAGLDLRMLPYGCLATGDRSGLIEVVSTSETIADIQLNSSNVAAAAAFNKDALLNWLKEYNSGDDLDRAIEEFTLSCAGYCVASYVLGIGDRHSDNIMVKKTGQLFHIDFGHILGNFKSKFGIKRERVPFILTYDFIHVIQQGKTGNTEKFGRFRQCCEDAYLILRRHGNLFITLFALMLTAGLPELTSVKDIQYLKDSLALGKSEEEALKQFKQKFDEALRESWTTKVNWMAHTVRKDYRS

[6] = Metabolic stability in human liver microsomes assessed as clearance; assay type: ADME; conditions: read-out: CLH
[7] = Permeability of compound by PAMPA method; assay type: ADME; conditions: read-out: permeability
[8] = Antitumor activity PTEN negative human PC3 cells xenografted into nude mouse assessed as tumor growth inhibition at 6.25 mg/kg, qd administered orally for 11 days; assay type: functional; conditions: PC-3, po, 264 h, read-out: TGI
Outline: (§3)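 PC-3 grown as subcutaneous tumors in nude mice; dosing began (day 0) at about 130 mm3. Four mice per group, randomized to vehicle or drug by oral sonde once daily on days 0–10; vehicle 10% DMSO, 10% Cremophor EL, 15% PEG400, 15% HPCD. TV = (L W²)/2; TGI = [1 − (T − T0)/(C − C0)] × 100; body weight as W/W0 × 100.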

Mus musculus = experiment: Toxicity in nude mouse xenografted with PTEN negative human PC3 cells assessed as body weight loss; assay type: organism-based, PC-3; conditions: in vivo; outline: as §3
[9] = Metabolic stability in mouse liver microsomes assessed as clearance; assay type: ADME; conditions: read-out: CLH

Row | Compound | IC50 [1] [nM] | solubility [2] [µg/mL] | IC50 [5] [nM] | further results
1 | CCN1CCN(c2ccc(NC(=O)N3CCc4c(-c5cnc(N)nc5)nc(N5CCOCC5)nc43)c(C)c2)CC1 | 210 | 11 (≈ 20.2 µM) |  | 
2 | Nc1ncc(-c2nc(N3CCOCC3)nc3c2CCN3C(=O)Nc2ccccc2)cn1 |  | < 3 |  | AUC at 24 h [3]: 437 ng·h/mL; Cmax [4]: 104 ng/mL
3 | CC(C)c1ccccc1NC(=O)N1CCc2c(-c3cnc(N)nc3)nc(N3CCOCC3)nc21 |  | 13 (≈ 28.2 µM) | 81 | 
4 | CCc1ccccc1NC(=O)N1CCc2c(-c3cnc(N)nc3)nc(N3CCOCC3)nc21 |  |  | 64 | 
5 | CN(C(=O)N1CCc2c(-c3cnc(N)nc3)nc(N3CCOCC3)nc21)c1ccccc1 |  | < 3 | 130 | 
6 | Cc1ccccc1NC(=O)N1CCc2c(-c3cnc(N)nc3)nc(N3CCOCC3)nc21 |  | < 14 | 52 | 
7 | CCN1CCN(c2cc(F)c(NC(=O)N3CCc4c(-c5cnc(N)nc5)nc(N5CCOCC5)nc43)c(F)c2)CC1 | 58 | 20 (≈ 35.3 µM) |  | AUC at 24 h [3]: 5680 ng·h/mL; IC50 (PI3K p110 beta/p85 alpha): 7 nM; microsomal CLint [6]: 2.2 µL/min/mg; Cmax [4]: 460 ng/mL; Papp [7]: 1.1 ×10⁻⁶ cm/s; inhibition in vivo at 6.25 mg/kg [8]: 82%; Activity (Mus musculus): Non-toxic; microsomal CLint [9]: 7.6 µL/min/mg
8 | CCN1CCN(C(=O)c2ccc(NC(=O)N3CCc4c(-c5cnc(N)nc5)nc(N5CCOCC5)nc43)c(C)c2)CC1 | 250 | < 18 | 26 | 
9 | Nc1ncc(-c2nc(N3CCOCC3)nc3c2CCN3c2cccnc2)cn1 |  | < 12 |  | 
10 | Cc1nc(N)ncc1-c1nc(N2CCOCC2)nc2c1CCN2c1cccnc1 |  | 56 (≈ 143 µM) | 260 | 
